Measurements as given in ChEMBL document CHEMBL1275251, “Mutant selection window and characterization of allelic diversity for ciprofloxacin-resistant mutants of Rhodococcus equi” (Antimicrob Agents Chemother, 2010).
In brackets after ≈: the same amount, converted by molar mass. Activity calls are given as the source filed them. The rule behind the calls is not given here.

Tests used:
Prescottella equi [1] = assay: Antibacterial activity against Rhodococcus equi W5234 harboring GyrA Asp87His mutation selected on 6 ug/ml of compound treated culture by broth microdilution method; type: functional; settings: Rhodococcus (subgen. Prescottella) equi
Outline: (§1)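 Mutants were selected by plating at least 1 × 10^10 cells, grown 48 h at 35°C in brain heart infusion broth, on ciprofloxacin-containing Columbia blood agar base for 4 days at 35°C. Each was confirmed by two passages at the selecting concentration and one drug-free passage. MIC was then read by broth microdilution in cation-supplemented Mueller-Hinton broth per CLSI M24-A. Each experiment was done twice.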

Prescottella equi [2] = assay: Antibacterial activity against Rhodococcus equi W5234 harboring GyrA Asp87Asn mutation selected on 8 ug/ml of compound treated culture by broth microdilution method; type: functional, organism-based; outline: as §1
Prescottella equi [3] = assay: Antibacterial activity against Rhodococcus equi W5234 harboring GyrA Asp87Gly mutation selected on 6 ug/ml of compound treated culture by broth microdilution method; type: functional; settings: Rhodococcus (subgen. Prescottella) equi; outline: as §1
Prescottella equi [4] = assay: Antibacterial activity against Rhodococcus equi ATCC 6939T harboring GyrA Asp87Gly mutation selected on 4 ug/ml of compound treated culture by broth microdilution method; type: functional; settings: Rhodococcus (subgen. Prescottella) equi; outline: as §1
Prescottella equi [5] = assay: Antibacterial activity against Rhodococcus equi ATCC 6939T harboring GyrA Asp87Gly mutation selected on 6 ug/ml of compound treated culture by broth microdilution method; type: functional; settings: Rhodococcus (subgen. Prescottella) equi; outline: as §1
Prescottella equi [6] = assay: Antibacterial activity against Rhodococcus equi W5234 harboring GyrA Ser83Ile mutation selected on 4 ug/ml of compound treated culture by broth microdilution method; type: functional; settings: Rhodococcus (subgen. Prescottella) equi; outline: as §1
Prescottella equi [7] = assay: Antibacterial activity against Rhodococcus equi W5234 harboring GyrA Asp87Asn mutation selected on 4 ug/ml of compound treated culture by broth microdilution method; type: functional; settings: Rhodococcus (subgen. Prescottella) equi; outline: as §1
Prescottella equi [8] = assay: Antibacterial activity against Rhodococcus equi ATCC 6939T harboring GyrA Asp87Asn mutation selected on 8 ug/ml of compound treated culture by broth microdilution method; type: functional; settings: Rhodococcus (subgen. Prescottella) equi; outline: as §1
Prescottella equi [9] = assay: Antibacterial activity against Rhodococcus equi ATCC 6939T harboring GyrA Asp87Gly mutation selected on 8 ug/ml of compound treated culture by broth microdilution method; type: functional; settings: Rhodococcus (subgen. Prescottella) equi; outline: as §1
Prescottella equi [10] = assay: Antibacterial activity against Rhodococcus equi ATCC 6939T harboring GyrA Ser83Arg mutation selected on 8 ug/ml of compound treated culture by broth microdilution method; type: functional; settings: Rhodococcus (subgen. Prescottella) equi; outline: as §1
Prescottella equi [11] = assay: Antibacterial activity against Rhodococcus equi ATCC 6939T harboring GyrA Asp87Asn mutation selected on 6 ug/ml of compound treated culture by broth microdilution method; type: functional; settings: Rhodococcus (subgen. Prescottella) equi; outline: as §1
Prescottella equi [12] = assay: Antibacterial activity against Rhodococcus equi ATCC 6939T harboring GyrB Asn464Asp mutation selected on 1 ug/ml of compound treated culture by broth microdilution method; type: functional, organism-based; outline: as §1
Prescottella equi [13] = assay: Antibacterial activity against Rhodococcus equi W5234 selected on 1 ug/ml of compound treated culture by broth microdilution method; type: functional; settings: Rhodococcus (subgen. Prescottella) equi; outline: as §1
Prescottella equi [14] = assay: Antibacterial activity against Rhodococcus equi W5234 harboring GyrA Ser83Arg mutation selected on 4 ug/ml of compound treated culture by broth microdilution method; type: functional; settings: Rhodococcus (subgen. Prescottella) equi; outline: as §1
Prescottella equi [15] = assay: Antibacterial activity against Rhodococcus equi W5234 selected on 2 ug/ml of compound treated culture by broth microdilution method; type: functional; settings: Rhodococcus (subgen. Prescottella) equi; outline: as §1
Prescottella equi [16] = assay: Antibacterial activity against Rhodococcus equi W5234 harboring GyrA Ser83Arg mutation selected on 12 ug/ml of compound treated culture by broth microdilution method; type: functional; settings: Rhodococcus (subgen. Prescottella) equi; outline: as §1
Prescottella equi [17] = assay: Antibacterial activity against Rhodococcus equi ATCC 6939T selected on 8 ug/ml of compound treated culture by broth microdilution method; type: functional, organism-based; outline: as §1
Prescottella equi [18] = assay: Antibacterial activity against Rhodococcus equi W5234 harboring GyrA Ser83Arg mutation selected on 8 ug/ml of compound treated culture by broth microdilution method; type: functional; settings: Rhodococcus (subgen. Prescottella) equi; outline: as §1
Prescottella equi [19] = assay: Antibacterial activity against Rhodococcus equi W5234 harboring GyrB Asn464Asp mutation selected on 1 ug/ml of compound treated culture by broth microdilution method; type: functional; settings: Rhodococcus (subgen. Prescottella) equi; outline: as §1
Prescottella equi [20] = assay: Antibacterial activity against Rhodococcus equi W5234 harboring GyrA Asp87Asn mutation selected on 6 ug/ml of compound treated culture by broth microdilution method; type: functional, organism-based; outline: as §1
Prescottella equi [21] = assay: Antibacterial activity against Rhodococcus equi W5234 harboring GyrA Ser83Ile mutation selected on 12 ug/ml of compound treated culture by broth microdilution method; type: functional; settings: Rhodococcus (subgen. Prescottella) equi; outline: as §1
Prescottella equi [22] = assay: Antibacterial activity against Rhodococcus equi ATCC 6939T harboring GyrA Asp87His mutation selected on 6 ug/ml of compound treated culture by broth microdilution method; type: functional; settings: Rhodococcus (subgen. Prescottella) equi; outline: as §1
Prescottella equi [23] = assay: Antibacterial activity against Rhodococcus equi ATCC 6939T harboring GyrA Gly81Cys mutation selected on 4 ug/ml of compound treated culture by broth microdilution method; type: functional; settings: Rhodococcus (subgen. Prescottella) equi; outline: as §1
Prescottella equi [24] = assay: Antibacterial activity against Rhodococcus equi W5234 harboring GyrA Ser83Ile mutation selected on 8 ug/ml of compound treated culture by broth microdilution method; type: functional; settings: Rhodococcus (subgen. Prescottella) equi; outline: as §1
Prescottella equi [25] = assay: Antibacterial activity against Rhodococcus equi ATCC 6939T harboring GyrA Ser83Arg mutation selected on 16 ug/ml of compound treated culture by broth microdilution method; type: functional; settings: Rhodococcus (subgen. Prescottella) equi; outline: as §1

O=C(O)c1cn(C2CC2)c2cc(N3CCNCC3)c(F)cc2c1=O [CIPROFLOXACIN]
MIC (Prescottella equi [1]): 16 µg/mL (≈ 48.3 µM)
MIC (Prescottella equi [2]): inactive
MIC (Prescottella equi [3]): 16 µg/mL (≈ 48.3 µM)
MIC (Prescottella equi [4]): 8 µg/mL (≈ 24.1 µM)
MIC (Prescottella equi [5]): 16 µg/mL (≈ 48.3 µM)
MIC (Prescottella equi [6]): 32 µg/mL (≈ 96.6 µM)
MIC (Prescottella equi [7]): 16 µg/mL (≈ 48.3 µM)
MIC (Prescottella equi [8]): 32 µg/mL (≈ 96.6 µM)
MIC (Prescottella equi [9]): 16 µg/mL (≈ 48.3 µM)
MIC (Prescottella equi [10]): 64 µg/mL (≈ 193 µM)
MIC (Prescottella equi [11]): 16 µg/mL (≈ 48.3 µM)
MIC (Prescottella equi [12]): inactive
MIC (Prescottella equi [13]): 2 µg/mL (≈ 6.04 µM)
MIC (Prescottella equi [14]): 32 µg/mL (≈ 96.6 µM)
MIC (Prescottella equi [15]): 2 µg/mL (≈ 6.04 µM)
MIC (Prescottella equi [16]): 64 µg/mL (≈ 193 µM)
MIC (Prescottella equi [17]): inactive
MIC (Prescottella equi [18]): 32 µg/mL (≈ 96.6 µM)
MIC (Prescottella equi [19]): 4 µg/mL (≈ 12.1 µM)
MIC (Prescottella equi [20]): inactive
MIC (Prescottella equi [21]): 64 µg/mL (≈ 193 µM)
MIC (Prescottella equi [22]): 16 µg/mL (≈ 48.3 µM)
MIC (Prescottella equi [23]): 8 µg/mL (≈ 24.1 µM)
MIC (Prescottella equi [24]): 32 µg/mL (≈ 96.6 µM)
MIC (Prescottella equi [25]): 32 µg/mL (≈ 96.6 µM)
